As usually defined, the pEC50 is the negative decadic logarithm of the EC50, by convention in mol/L.

This is an account of results in ChEMBL document CHEMBL4382192, “Discovery of a potent dual ALK and EGFR T790M inhibitor” (Eur J Med Chem, 2017).

Data set [1] has as its target Calcium/calmodulin-dependent protein kinase type 1 (Homo sapiens) (UniProt Q14012). Put plainly: Binding affinity to wild-type human full length CAMK1 (M1 to L370 residues) expressed in bacterial expression system assessed as residual binding level at 1 uM by Kinomescan method relative to control.
The subject of another data set is BaF3. Put plainly: Antiproliferative activity against mouse BAF3 cells assessed as reduction in cell viability after 72 hrs by MTS assay. It is filed as cell-based. Particulars: BaF3, 72 h. On the technique in general: Formazan colour is commonly taken as a measure of viable cells.
For data set [2], the target named is 5'-AMP-activated protein kinase catalytic subunit alpha-1 (Homo sapiens) (UniProt Q13131). Put plainly: Binding affinity to wild-type human partial length AMPK alpha1 (M1 to E306 residues) expressed in bacterial expression system assessed as residual binding level at 1 uM by Kinomescan method relative to control.
Data set [3] concerns the target Phosphatidylinositol 4-phosphate 3-kinase C2 domain-containing subunit beta (Homo sapiens) (UniProt O00750). Put plainly: Binding affinity to wild-type human partial length PIK3C2B (M1 to L1634 residues) expressed in mammalian expression system assessed as residual binding level at 1 uM by Kinomescan method relative to control.
In data set [4] the target is Casein kinase I isoform epsilon (Homo sapiens) (UniProt P49674). Description: Binding affinity to wild-type human full length CSNK1E (M1 to K416 residues) expressed in bacterial expression system assessed as residual binding level at 1 uM by Kinomescan method relative to control.
Data set [5] concerns the target MAP kinase-interacting serine/threonine-protein kinase 2 (Homo sapiens) (UniProt Q9HBH9). Description: Binding affinity to wild-type human partial length MKNK2 (G63 to S388 residues) expressed in mammalian expression system assessed as residual binding level at 1 uM by Kinomescan method relative to control.
In data set [6] the target is Serine/threonine-protein kinase MRCK alpha (Homo sapiens) (UniProt Q5VT25). Description: Binding affinity to wild-type human partial length MRCKA (L57 to V418 residues) expressed in bacterial expression system assessed as residual binding level at 1 uM by Kinomescan method relative to control.
Data set [7] deals with Hepatocyte growth factor receptor (Homo sapiens), P08581 [M1250T]. Put plainly: Binding affinity to human partial length MET M1250T mutant (D1010 to S1367 residues) expressed in bacterial expression system assessed as residual binding level at 1 uM by Kinomescan method relative to control. Summed up: (§1)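 Kinome-wide selectivity panel run by the KINOMEscan method, with the test compound at a single concentration of 1 μM. Wild-type and mutant kinases were profiled in the same screen.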

Data set [8] has as its target Glycogen synthase kinase-3 beta (Homo sapiens) (UniProt P49841). Description: Binding affinity to wild-type human full length GSK3B (M1 to T433 residues) expressed in mammalian expression system assessed as residual binding level at 1 uM by Kinomescan method relative to control. Summed up: (§2)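 Single-point kinome-wide KINOMEscan binding panel, test compound at 1 μM, run by the provider's standard protocol.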

The target of data set [9] is Interleukin-1 receptor-associated kinase 3 (Homo sapiens) (UniProt Q9Y616). Description: Binding affinity to wild-type human partial length IRAK3 (V147 to E596 residues) expressed in bacterial expression system assessed as residual binding level at 1 uM by Kinomescan method relative to control.
In data set [10] the test system is Phosphatidylinositol 4,5-bisphosphate 3-kinase catalytic subunit alpha isoform (Homo sapiens), P42336 [M1043I]. Put plainly: Binding affinity to human partial length PIK3CA M1043I mutant (R108 to N1068 residues) expressed in mammalian expression system assessed as residual binding level at 1 uM by Kinomescan method relative to control.
In data set [11] the target is Serine/threonine-protein kinase STK11 (Homo sapiens) (UniProt Q15831). Put plainly: Binding affinity to wild-type human full length LKB1 (M1 to Q433 residues) expressed in bacterial expression system assessed as residual binding level at 1 uM by Kinomescan method relative to control. The procedure, abridged: as §2
The target of data set [12] is Calcium/calmodulin-dependent protein kinase kinase 2 (Homo sapiens) (UniProt Q96RR4). Description: Binding affinity to wild-type human partial length CAMKK2 (D65 to V471 residues) expressed in bacterial expression system assessed as residual binding level at 1 uM by Kinomescan method relative to control.
The target in data set [13] is Tyrosine-protein kinase JAK2 (Homo sapiens) (UniProt O60674). Description: Binding affinity to wild-type human partial length JAK2 JH1 catalytic domain (A829 to G1132 residues) expressed in mammalian expression system assessed as residual binding level at 1 uM by Kinomescan method relative to control.
For data set [14], the target named is TRAF2 and NCK-interacting protein kinase (Homo sapiens) (UniProt Q9UKE5). Description: Binding affinity to wild-type human partial length TNIK (D4 to K311 residues) expressed in bacterial expression system assessed as residual binding level at 1 uM by Kinomescan method relative to control.
Data set [15] concerns Tyrosine-protein kinase ABL1 (Homo sapiens), P00519 [H396P]. Description: Binding affinity to human phosphorylated ABL1 H396P mutant (S229 to K512 residues) expressed in mammalian expression system assessed as residual binding level at 1 uM by Kinomescan method relative to control. Summed up: as §1
The target of data set [16] is Cyclin-dependent kinase 17 (Homo sapiens) (UniProt Q00537). Description: Binding affinity to wild-type human full length PCTK2 (M1 to F523 residues) expressed in bacterial expression system assessed as residual binding level at 1 uM by Kinomescan method relative to control. The procedure, abridged: as §2
The target in data set [17] is Protein kinase C epsilon type (Homo sapiens) (UniProt Q02156). Put plainly: Binding affinity to wild-type human partial length PRKCE (A378 to P737 residues) expressed in mammalian expression system assessed as residual binding level at 1 uM by Kinomescan method relative to control.
Data set [18] is described as follows: Drug uptake in mouse lung at 10 mg/kg, po after 2 hrs. The class given is ADME, organism-based. Particulars: read-out: Drug uptake.
The target in data set [19] is Mitogen-activated protein kinase kinase kinase 7 (Homo sapiens) (UniProt O43318). Description: Binding affinity to wild-type human partial length TAK1 (M1 to Q303 residues) expressed in mammalian expression system assessed as residual binding level at 1 uM by Kinomescan method relative to control.
Data set [20] has as its target Phosphatidylinositol 5-phosphate 4-kinase type-2 gamma (Homo sapiens) (UniProt Q8TBX8). Put plainly: Binding affinity to wild-type human partial length PIP5K2C (M1 to A421 residues) expressed in mammalian expression system assessed as residual binding level at 1 uM by Kinomescan method relative to control.
For data set [21], the target named is Ribosomal protein S6 kinase alpha-4 (Homo sapiens) (UniProt O75676). Description: Binding affinity to wild-type human partial length C-terminal RPS6KA4 kinase domain 2 (M375 to T705 residues) expressed in mammalian expression system assessed as residual binding level at 1 uM by Kinomescan method relative to control.
Data set [22] concerns the target Serine/threonine-protein kinase Nek11 (Homo sapiens) (UniProt Q8NG66). Put plainly: Binding affinity to wild-type human partial length NEK11 (M1 to E313 residues) expressed in mammalian expression system assessed as residual binding level at 1 uM by Kinomescan method relative to control.
Data set [23] concerns Phosphatidylinositol 4,5-bisphosphate 3-kinase catalytic subunit alpha isoform (Homo sapiens), P42336 [E542K]. Description: Binding affinity to human partial length PIK3CA E542K mutant (R108 to N1068 residues) expressed in mammalian expression system assessed as residual binding level at 1 uM by Kinomescan method relative to control.

pEC50: −log10 of the molar value.

Chain of Serine/threonine-protein kinase STK11 (Homo sapiens) (Q15831 whole entry, the tested form may be a part): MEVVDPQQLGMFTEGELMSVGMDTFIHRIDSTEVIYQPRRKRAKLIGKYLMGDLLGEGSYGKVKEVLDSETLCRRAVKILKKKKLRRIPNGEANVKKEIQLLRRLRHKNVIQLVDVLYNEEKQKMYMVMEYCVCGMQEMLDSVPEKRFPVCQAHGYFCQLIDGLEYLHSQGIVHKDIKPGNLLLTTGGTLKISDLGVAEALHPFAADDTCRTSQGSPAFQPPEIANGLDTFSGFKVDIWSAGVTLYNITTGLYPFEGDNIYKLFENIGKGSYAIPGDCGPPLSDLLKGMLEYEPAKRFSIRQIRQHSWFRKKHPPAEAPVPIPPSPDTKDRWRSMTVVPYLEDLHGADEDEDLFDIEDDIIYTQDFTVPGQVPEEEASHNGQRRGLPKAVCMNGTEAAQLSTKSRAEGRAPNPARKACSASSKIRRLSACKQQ
Chain of Serine/threonine-protein kinase Nek11 (Homo sapiens) (Q8NG66 whole entry, the tested form may be a part, canonical isoform): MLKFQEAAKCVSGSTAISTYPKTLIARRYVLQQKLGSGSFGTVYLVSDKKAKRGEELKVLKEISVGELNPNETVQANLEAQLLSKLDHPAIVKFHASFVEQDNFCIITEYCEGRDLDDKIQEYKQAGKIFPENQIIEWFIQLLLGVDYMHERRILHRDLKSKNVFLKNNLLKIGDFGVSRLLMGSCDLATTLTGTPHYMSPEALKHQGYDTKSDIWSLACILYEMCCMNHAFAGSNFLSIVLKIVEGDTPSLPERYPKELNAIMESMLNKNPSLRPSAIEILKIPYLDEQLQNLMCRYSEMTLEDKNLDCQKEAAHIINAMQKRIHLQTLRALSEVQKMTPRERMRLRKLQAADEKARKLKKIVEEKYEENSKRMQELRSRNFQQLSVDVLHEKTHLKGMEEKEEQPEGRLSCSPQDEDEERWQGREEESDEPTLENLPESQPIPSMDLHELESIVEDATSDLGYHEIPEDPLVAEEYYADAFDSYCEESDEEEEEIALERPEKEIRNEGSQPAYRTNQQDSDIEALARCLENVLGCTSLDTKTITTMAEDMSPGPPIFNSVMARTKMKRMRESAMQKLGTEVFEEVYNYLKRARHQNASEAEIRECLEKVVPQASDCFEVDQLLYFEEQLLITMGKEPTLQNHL
Chain of Interleukin-1 receptor-associated kinase 3 (Homo sapiens) (Q9Y616 whole entry, the tested form may be a part, canonical isoform): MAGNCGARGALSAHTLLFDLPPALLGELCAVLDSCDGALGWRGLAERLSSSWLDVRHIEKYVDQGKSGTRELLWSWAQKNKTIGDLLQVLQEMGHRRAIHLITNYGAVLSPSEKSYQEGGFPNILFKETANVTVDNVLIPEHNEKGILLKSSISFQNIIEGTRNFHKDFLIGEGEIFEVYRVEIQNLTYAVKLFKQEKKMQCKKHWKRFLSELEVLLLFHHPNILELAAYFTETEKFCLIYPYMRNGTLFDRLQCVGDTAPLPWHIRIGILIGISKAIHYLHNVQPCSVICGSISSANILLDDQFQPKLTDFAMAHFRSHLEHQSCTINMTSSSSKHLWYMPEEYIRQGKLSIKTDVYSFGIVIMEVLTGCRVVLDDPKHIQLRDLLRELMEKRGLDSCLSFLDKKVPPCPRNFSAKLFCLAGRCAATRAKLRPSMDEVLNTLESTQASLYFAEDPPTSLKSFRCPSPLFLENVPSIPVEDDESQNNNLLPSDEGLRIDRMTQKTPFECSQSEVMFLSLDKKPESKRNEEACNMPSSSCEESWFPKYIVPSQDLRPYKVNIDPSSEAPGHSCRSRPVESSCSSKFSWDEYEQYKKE
Chain of Phosphatidylinositol 5-phosphate 4-kinase type-2 gamma (Homo sapiens) (Q8TBX8 whole entry, the tested form may be a part): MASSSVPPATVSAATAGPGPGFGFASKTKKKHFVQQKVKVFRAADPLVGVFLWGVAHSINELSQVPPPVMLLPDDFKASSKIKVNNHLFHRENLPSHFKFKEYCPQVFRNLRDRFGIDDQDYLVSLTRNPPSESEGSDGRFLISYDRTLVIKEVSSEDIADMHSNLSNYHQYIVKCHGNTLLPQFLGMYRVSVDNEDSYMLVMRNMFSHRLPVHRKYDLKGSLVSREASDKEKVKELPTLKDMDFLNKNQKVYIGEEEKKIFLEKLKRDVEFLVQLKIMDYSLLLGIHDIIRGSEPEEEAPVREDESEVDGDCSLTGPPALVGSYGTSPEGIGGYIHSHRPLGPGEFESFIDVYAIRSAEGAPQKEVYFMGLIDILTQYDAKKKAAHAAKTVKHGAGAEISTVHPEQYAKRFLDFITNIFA
Chain of MAP kinase-interacting serine/threonine-protein kinase 2 (Homo sapiens) (Q9HBH9 whole entry, looked up, the tested form may be a part): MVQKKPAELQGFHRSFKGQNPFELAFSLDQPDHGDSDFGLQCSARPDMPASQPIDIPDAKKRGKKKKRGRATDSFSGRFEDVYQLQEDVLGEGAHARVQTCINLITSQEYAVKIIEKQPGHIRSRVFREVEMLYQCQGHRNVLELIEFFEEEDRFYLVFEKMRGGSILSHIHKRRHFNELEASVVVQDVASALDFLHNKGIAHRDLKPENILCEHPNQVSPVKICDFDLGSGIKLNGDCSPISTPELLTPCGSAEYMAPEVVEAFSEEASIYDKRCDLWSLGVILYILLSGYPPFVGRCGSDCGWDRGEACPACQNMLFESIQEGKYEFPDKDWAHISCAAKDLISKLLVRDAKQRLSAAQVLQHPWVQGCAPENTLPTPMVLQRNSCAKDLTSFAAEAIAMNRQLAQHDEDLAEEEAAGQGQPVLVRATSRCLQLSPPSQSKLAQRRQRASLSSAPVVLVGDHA
Chain of Mitogen-activated protein kinase kinase kinase 7 (Homo sapiens) (O43318 whole entry, the tested form may be a part): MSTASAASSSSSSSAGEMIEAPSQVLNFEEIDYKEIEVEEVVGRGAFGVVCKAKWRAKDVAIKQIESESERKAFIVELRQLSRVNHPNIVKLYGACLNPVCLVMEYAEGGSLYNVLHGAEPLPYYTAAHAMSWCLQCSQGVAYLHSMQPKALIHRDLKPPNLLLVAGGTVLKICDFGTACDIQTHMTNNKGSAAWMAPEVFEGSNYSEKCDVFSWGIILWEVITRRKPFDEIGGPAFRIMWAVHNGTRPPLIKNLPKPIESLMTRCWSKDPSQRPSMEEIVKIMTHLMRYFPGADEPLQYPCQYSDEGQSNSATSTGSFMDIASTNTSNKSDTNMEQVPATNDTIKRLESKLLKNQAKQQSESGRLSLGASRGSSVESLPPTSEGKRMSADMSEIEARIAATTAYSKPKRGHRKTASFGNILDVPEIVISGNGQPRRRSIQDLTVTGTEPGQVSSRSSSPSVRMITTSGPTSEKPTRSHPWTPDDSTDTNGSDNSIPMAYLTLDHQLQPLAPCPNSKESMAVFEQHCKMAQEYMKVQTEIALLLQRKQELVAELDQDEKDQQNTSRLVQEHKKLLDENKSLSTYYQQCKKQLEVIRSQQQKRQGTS
Chain of Ribosomal protein S6 kinase alpha-4 (Homo sapiens) (O75676 whole entry, looked up, the tested form may be a part): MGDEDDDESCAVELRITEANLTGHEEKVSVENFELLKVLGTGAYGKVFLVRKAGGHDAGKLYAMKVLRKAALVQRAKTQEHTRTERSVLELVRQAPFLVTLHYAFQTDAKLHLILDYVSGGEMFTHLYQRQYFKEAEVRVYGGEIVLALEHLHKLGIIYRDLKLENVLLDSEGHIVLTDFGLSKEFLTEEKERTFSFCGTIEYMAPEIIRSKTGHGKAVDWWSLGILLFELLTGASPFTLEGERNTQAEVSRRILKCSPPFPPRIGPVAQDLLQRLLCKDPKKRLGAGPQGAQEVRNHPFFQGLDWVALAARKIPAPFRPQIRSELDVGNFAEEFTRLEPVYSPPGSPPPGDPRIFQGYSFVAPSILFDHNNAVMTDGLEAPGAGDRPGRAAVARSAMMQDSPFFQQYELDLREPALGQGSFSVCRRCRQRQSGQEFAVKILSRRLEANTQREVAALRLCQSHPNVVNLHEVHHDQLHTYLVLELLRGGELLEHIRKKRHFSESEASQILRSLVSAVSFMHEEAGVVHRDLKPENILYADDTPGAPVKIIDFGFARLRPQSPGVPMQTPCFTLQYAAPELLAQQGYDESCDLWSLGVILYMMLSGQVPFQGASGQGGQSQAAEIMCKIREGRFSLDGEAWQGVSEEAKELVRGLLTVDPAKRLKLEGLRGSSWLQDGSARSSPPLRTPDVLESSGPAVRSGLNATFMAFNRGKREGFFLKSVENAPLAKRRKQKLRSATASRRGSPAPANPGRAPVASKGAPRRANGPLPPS
Chain of Casein kinase I isoform epsilon (Homo sapiens) (P49674 whole entry, looked up, the tested form may be a part, canonical isoform): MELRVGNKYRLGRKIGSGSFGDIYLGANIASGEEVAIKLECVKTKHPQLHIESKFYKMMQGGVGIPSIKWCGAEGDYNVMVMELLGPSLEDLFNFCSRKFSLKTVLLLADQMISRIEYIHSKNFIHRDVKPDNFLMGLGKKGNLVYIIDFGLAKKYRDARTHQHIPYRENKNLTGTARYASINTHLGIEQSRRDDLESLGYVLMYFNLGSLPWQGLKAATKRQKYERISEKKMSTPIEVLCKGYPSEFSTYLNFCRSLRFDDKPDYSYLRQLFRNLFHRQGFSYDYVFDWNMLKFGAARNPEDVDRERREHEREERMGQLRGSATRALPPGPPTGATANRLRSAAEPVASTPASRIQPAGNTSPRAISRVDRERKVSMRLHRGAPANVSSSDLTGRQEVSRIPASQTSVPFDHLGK
Chain of Glycogen synthase kinase-3 beta (Homo sapiens) (P49841 whole entry, looked up, the tested form may be a part): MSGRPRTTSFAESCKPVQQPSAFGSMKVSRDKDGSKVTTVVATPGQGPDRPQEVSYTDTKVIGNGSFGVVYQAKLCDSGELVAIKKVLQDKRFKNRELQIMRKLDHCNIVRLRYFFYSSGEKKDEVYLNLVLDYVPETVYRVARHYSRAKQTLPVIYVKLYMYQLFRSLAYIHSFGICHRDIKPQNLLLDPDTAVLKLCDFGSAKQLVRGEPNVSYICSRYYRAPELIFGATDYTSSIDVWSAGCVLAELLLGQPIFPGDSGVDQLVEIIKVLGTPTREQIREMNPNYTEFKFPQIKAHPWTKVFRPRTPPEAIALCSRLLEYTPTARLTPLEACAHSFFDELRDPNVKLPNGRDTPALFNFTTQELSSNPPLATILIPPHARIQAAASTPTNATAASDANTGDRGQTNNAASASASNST

As to `C=CC(=O)Nc1cc(Nc2ncc(Cl)c(Nc3ccccc3S(=O)(=O)C(C)C)n2)c(OC)cc1N(C)CCN(C)C`, the Activity was determined as 40% in data set [1]; 16% in data set [2]; 69% in data set [3]; 100% in [4]; 26% in [5]; 97% in data set [6]. For the same compound, the Activity amounted to 14% in data set [7]; 93% in [8]; 37% in data set [9]; 84% in data set [10]; 88% in data set [11]; 1.6% in data set [12]. Further, the Activity worked out at 5.7% in [13]; 61% in [14]; 5.5% in data set [15]; 74% in data set [16]; 99% in [17]; 35% in data set [19]. The Activity in data set [20] was 90%; in data set [21], 100%; in [22], 100%; in [23], 72%. The pEC50 in the data set on BaF3 is under 5.30. Also, the concentration at 2 h in [18] came to 4.64 µM.
